Screening results as filed in PubChem.
Kir21 block = blocks the mouse Kir2.1 inward-rectifier potassium channel; P35561; HEK293-Kir2.1, FluxOR thallium flux fluorescence; hits give low values; B-score at 10 µM; actives 0.85% (n = 310,000);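 active means fluorescence ratio B-score at or below minus 3 SD of library scores, with starting-brightness B-score within 2 SD, cut at about -4.2 in these data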;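 further: channel flux triggered by added potassium and thallium sulfate stimulus; B-score of peak minus minimum fluorescence over baseline after thallium stimulus; more negative B-score means stronger Kir2.1 block with less thallium influx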
KCNQ1 inh = blocks the human KCNQ1 potassium channel; P51787; CHO-K1 KCNQ1, FluxOR thallium flux fluorescence; hits give high values; B-score at 10 µM; actives 1.3% (n = 310,000); AID 2642;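 active means compounds whose thallium flux B-score, printed positive for inhibition, exceeds three library SD while starting fluorescence stays within three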;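 further: channel opened by potassium depolarization with thallium stimulus after 20 min compound exposure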
Target sequence (P51787 whole entry, looked up): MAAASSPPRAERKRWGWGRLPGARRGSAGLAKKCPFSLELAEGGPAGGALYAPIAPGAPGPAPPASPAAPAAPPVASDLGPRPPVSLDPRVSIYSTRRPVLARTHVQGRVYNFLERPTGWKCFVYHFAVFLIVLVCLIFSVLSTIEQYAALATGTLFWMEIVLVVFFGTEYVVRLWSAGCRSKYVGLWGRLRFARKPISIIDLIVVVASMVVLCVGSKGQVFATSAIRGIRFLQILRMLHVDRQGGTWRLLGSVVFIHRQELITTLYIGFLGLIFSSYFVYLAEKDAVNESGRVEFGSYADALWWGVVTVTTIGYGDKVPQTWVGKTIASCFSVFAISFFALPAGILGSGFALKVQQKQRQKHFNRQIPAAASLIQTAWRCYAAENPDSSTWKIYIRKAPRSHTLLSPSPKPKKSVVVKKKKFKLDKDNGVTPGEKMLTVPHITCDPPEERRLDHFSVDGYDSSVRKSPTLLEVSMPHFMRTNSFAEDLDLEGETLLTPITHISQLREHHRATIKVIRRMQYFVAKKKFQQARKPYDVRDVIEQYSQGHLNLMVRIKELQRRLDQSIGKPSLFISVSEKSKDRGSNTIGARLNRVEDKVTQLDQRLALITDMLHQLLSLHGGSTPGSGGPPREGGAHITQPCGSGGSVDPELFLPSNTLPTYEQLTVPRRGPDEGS
KCNQ1 pot = potentiates or activates the human KCNQ1 potassium channel; B-score at 10 µM; CHO-K1 KCNQ1, thallium flux FluxOR fluorescence; hits give high values; AID 2648; actives 0.35% (n = 310,000);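 active means fluorescence ratio B-score, a plate-corrected score, at least three library SD, with initial intensity B-score within 5 SD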
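assay system = CHO-K1 cells stably expressing KCNQ1 | medium = assay buffer, equal DMSO in all wells | timing = 37 °C overnight plating, 90-min dark dye load, 20-min compound pretreatment | measured by = kinetic FluxOR thallium fluorescence, 10-s 1-Hz baseline, 110-s post-stimulus read | measure = fluorescence change relative to baseline, converted to B score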
hERG rescue = compounds protecting human hERG from proarrhythmic drug block. Q12809. CHO-hERG, FluxOR thallium flux, dofetilide IC70 present. activation (rescue from dofetilide block), less the hit threshold, % at 10 µM. actives 0.51% (n = 310,000). AID 1511;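 active means activation above the mean of controls blocked by dofetilide plus 5 SD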;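 further: thallium influx through hERG after potassium depolarization seen as dye fluorescence rise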
KCNK9 inh = blocks the human KCNK9 two-pore domain potassium channel; Q9NPC2; HEK293 KCNK9, FluxOR thallium flux fluorescence; hits give low values; B-score at 10 µM; actives 1.2% (n = 310,000); AID 488922;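 active means ratio B-score over 3 SD below the library mean, with starting fluorescence within 5 SD of its mean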;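 further: negative B-score means less thallium flux so channel inhibition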
KCNK3 inh = human KCNK3 channel inhibition, primary screen. actives 0.84% (n = 340,000). O14649. CHO-KCNK3 thallium flux, FluxOR fluorescence; hits give low values. B-score at 10 µM;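 active means B-score under library mean minus 4 SD, starting fluorescence ratio at most library mean plus 5 SD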;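 further: more negative B-score means stronger inhibition of thallium flux through KCNK3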
Numbers without * were called inactive; i = inactive; nt = no result shown. Only some compounds are listed: those with a hit (about 3.7% of all), similar ones and a draw of the others.

SMILES | Kir21 block | KCNQ1 inh | KCNQ1 pot | hERG rescue | KCNK9 inh | KCNK3 inh
CNC(=O)c1ccc(-c2cc(C(F)(F)F)nn2C)s1 | 0.82 | i | i | -7 | i | i
CCOc1ccc(C(=O)NN2CCOCC2)cc1 | 1.2 | i | i | -3 | i | i
Cc1sc(NC(=O)CN2CCN(c3ccccn3)CC2)c(C#N)c1C | -4.5* | i | i | -2 | i | i
C=CCNC(=S)Nc1ccc(Cl)cc1 | 2.7 | i | i | -9 | i | i
Cc1noc(NC(=O)c2ccccc2Cl)c1C#N | 0.29 | i | i | -2 | i | i
O=C(CNc1cc(S(=O)(=O)N2CCCC2)ccc1OCC(F)(F)F)Nc1cccc(C(F)(F)F)c1 | -0.75 | i | i | -10 | i | i
COc1cc(CC(=O)OCC(=O)N(C)C2CCCCC2)cc(OC)c1OC | nt | nt | nt | nt | nt | i
Cc1ccc(N=Cc2nc(-c3ccc(C)cc3)oc2O)cc1 | 0.92 | i | i | -17 | i | i
CCCc1noc2c1/C(=N\O)CC(CC(C)SCC)C2 (configuration not stated) | -0.92 | i | i | -4 | -7* | i
C=CCN(CC=C)C(=S)NC(=O)c1ccc(-c2ccccc2)cc1 | 0.8 | i | 15* | 0 | i | i
O=C(Oc1ccc(C(=S)N2CCOCC2)cc1Br)c1ccccc1F | -6.3* | i | i | -5 | i | i
O=C(NNc1c2ccccc2nc2ccccc12)c1ccccc1Cl | -0.98 | i | 9* | -3 | i | i
COc1ccc(C(=O)CC(=O)C(=O)Nc2ccc(C)cc2Cl)cc1 | 0.89 | i | i | 56* | i | i
O=C(Nc1cccc(S(=O)(=O)NCc2ccco2)c1)c1cc(-c2ccc(F)cc2)nc2ccccc12 | -1.4 | 7* | i | -10 | i | i
COc1ccc(C2(c3ccc(OC)cc3)NC(=O)N(CC(=O)Nc3ccc(OC(F)F)cc3)C2=O)cc1 | 0.9 | 9* | i | -2 | i | i
COc1ccc2oc(C(=O)Nc3nccs3)c(C)c2c1 | -0.78 | i | i | -12 | -7.9* | i
CC(=O)Nc1cccc(OCC(=O)NC(C)c2ccc3ccccc3c2)c1 (configuration not stated) | -6.2* | i | i | -7 | i | i
O=C(NC(=S)N(CCc1ccccc1)CCc1ccccc1)c1ccco1 | -3.3 | i | 47* | 37* | i | i
O=C(COC(=O)Cn1cnc2ccccc21)Nc1cc2c(cc1Cl)C(=O)c1ccccc1C2=O | -0.78 | i | i | -11 | i | i
CCOc1ccc(NS(=O)(=O)c2cc(C(=O)NCCN3CCOCC3)ccc2C)cc1 | nt | nt | nt | nt | nt | i
COc1cccc2cc(C(=O)Nc3cc(Cl)ccc3N3CCOCC3)c(=O)oc12 | 1.8 | i | i | -1 | i | i
CCOC(=O)C1=CN(Cc2cccc(-c3ccc(F)cc3)c2)S(=O)(=O)N(C)C1C (configuration not stated) | nt | nt | nt | nt | nt | i
CCCCCC/C(C)=C1/SC(=S)NC1=O | 0.41 | i | 126* | 59* | i | i
O=C(NCc1ccc(F)cc1)c1noc2c1CCCC2 | 2.9 | i | i | -5 | i | i
Cc1cccc(NC(=O)CSc2nc3ccccc3nc2N2CCCC2)c1 | -1.8 | i | i | -10 | i | i
SMILES | Kir21 block | KCNQ1 inh | KCNQ1 pot | hERG rescue | KCNK9 inh | KCNK3 inh
COc1ccc(-n2c(SCC(=O)N3CCCCC3)nnc2-c2cccnc2)cc1 | -2.4 | i | i | 6.4* | i | i
Cc1ccc(C)c(S(=O)(=O)N2CCN(C(=O)c3ccnn3C)CC2)c1 | -0.87 | i | i | -8 | i | i
CC(=O)Nc1cccc(-c2nnc3c4ccccc4c(C)nn23)c1 | 1 | i | i | 52* | i | nt
CC(=O)C1=C(O)C(=O)N(c2ccc(O)cc2)C1c1ccc(Cl)cc1 (configuration not stated) | -0.25 | i | i | 2 | i | i
CCCCNC(=O)CCc1c(C)nc2nc(-c3cc(OC)cc(OC)c3)nn2c1C | 0.64 | i | i | -12 | i | i
CCN1CCN(c2cc(N3CCN(C(=O)c4ccco4)CC3)c3c4c(onc24)-c2ccccc2C3=O)CC1 | -1.9 | 8* | i | -10 | i | i
C=CCC1(CC=C)CCCN1C(=O)c1cc(COc2ccc(C)nc2)on1 | -1 | 8* | i | -27 | i | i
O=c1ccn([C@@H]2O[C@H](CNS(=O)(=O)C3CC3)[C@@H](O)[C@H]2O)c(=O)[nH]1 | nt | nt | nt | nt | nt | i
CCC(=O)Nc1cc(OC)cc(OC)c1 | -1.7 | i | i | -10 | i | i
O=C(Nc1cccc(-n2cccn2)c1)C1CCCN(Cc2ccccc2F)C1 (configuration not stated) | -0.39 | i | i | -10 | i | i
COc1cccc(CN2CC(C(=O)N(C)CC3CCOCC3)CCC2=O)c1 (configuration not stated) | 0 | i | i | -8 | i | i
CCN(c1ccccc1)c1cc(C)nc2nc(C)nn12 | -0.69 | i | i | -6 | i | i
Cc1noc(C)c1CN1C(=O)c2ccccc2C1=O | 1 | i | i | -12 | i | i
CCOCCn1c(N2CCN(c3ccccc3)CC2)nc2c1c(=O)n(C)c(=O)n2C | -0.89 | i | i | -12 | i | i
Cc1ccc(-c2cc(-c3ccccc3)nc(N/N=C/c3cccnc3)n2)cc1 | 1 | i | i | -14 | i | i
CCCC(=O)Nc1ccc(C(=O)n2ccc(C)n2)cc1 | -0.01 | i | i | 3 | i | i
COc1ccc(/C(N)=N/OC(=O)C2CCCCC2)cc1 | 1.5 | i | i | -11 | i | i
COc1ccc(-c2noc(CCCCC(=O)N3CCN(c4cc(C)ccc4C)CC3)n2)cc1 | nt | nt | nt | nt | nt | -11*
CCOCC(=O)OCC(=O)Nc1cc(OC)c([N+](=O)[O-])cc1C | 0.22 | i | i | 4.9* | i | i
COc1c(Br)cc(Br)cc1C(=O)Nc1ccccc1N1CCCC1 | -0.4 | i | i | -6 | i | i
O=[N+]([O-])c1ccc2nc(-c3ccc(Cl)cc3)n(OCc3ccccc3)c2c1 | 0.19 | 6* | i | -4 | i | i
COc1ccc(CNCCC(c2ccc(OC(C)C)cc2)c2ccccc2OC)cc1 (configuration not stated) | -7.4* | 9* | i | -20 | i | i
Cc1cc(C(=O)CSc2nc(N)cc(N)n2)c(C)n1CC1CCCO1 (configuration not stated) | nt | nt | nt | nt | nt | i
